# Compounds with a hit are over-represented: about 3.1% of the library has one in this group of screens.
# PAFAH1B2 FP inh – PAFAH1B2 enzyme inhibitors, primary screen, biochemical, fluorescence polarization, human. hit rate 1.2% among 340,000. recombinant PAFAH1B2, FP-rhodamine activity probe. AID 492953, 2010. inhibition, % at 3.39 µM;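 active means inhibition above the mean of all tested compounds plus 3 SD, cut at about 24% in these data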;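 further: 0% = enzyme with DMSO and 100% = wells lacking PAFAH1B2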
# PAFAH2 inh – PAFAH2 enzyme inhibitors, primary screen, biochemical, fluorescence polarization, human; hit rate 0.99% among 340,000; recombinant PAFAH2, FP-rhodamine activity probe; inhibition, % at 3.39 µM; AID 492956, 2010; Platelet-activating factor acetylhydrolase 2, cytoplasmic (Homo sapiens), Q99487;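 active means inhibition above the mean over all tested compounds plus 3 SD, cut at about 30% in these data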;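 further: inhibitors block probe labeling of enzyme so polarization drops; 0% = enzyme with DMSO and 100% = wells lacking PAFAH2 protein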
# PAFAH1B3 inh – PAFAH1B3 enzyme inhibitors, primary screen, biochemical, fluorescence polarization, human | AID 492972, 2010 | recombinant PAFAH1B3, FP-rhodamine probe | inhibition, % at 3.39 µM | Platelet-activating factor acetylhydrolase IB subunit alpha1 (Homo sapiens), Q15102 | hit rate 0.28% among 340,000;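 active means inhibition above the screen-wide average of all tested compounds plus 3 SD, cut at about 25% in these data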;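 further: 0% = enzyme with DMSO only and 100% = wells lacking PAFAH1B3 protein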
# Apaf1 inhib – inhibitors of human Apaf-1 apoptosome, primary screen, biochemical, DEVD-Rh110 fluorescence, uHTS. Apoptotic protease-activating factor 1 (Homo sapiens), O14727. inhibition, % at 20 µM. hit rate 0.71% among 330,000. reconstituted apoptosome caspase-3 activity; active means inhibition of at least 40% at 20 µM;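 further: plate controls were DMSO wells for no effect and DEVD-CHO caspase inhibitor wells for full effect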
#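 System: Apoptosome proteins | Medium: Hepes pH 7.5 with detergent and BSA | Also added: Cytochrome c trigger plus (Z-DEVD)2-Rh110 caspase-3 substrate | Incubation: 30 min compound preincubation, 50 min activation, room temperature | Detection: Rhodamine 110 fluorescence at Ex 480/Em 540 nm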
# pPAFAH FP inh – pPAFAH enzyme inhibitors, primary screen, biochemical, fluorescence polarization, human; Platelet-activating factor acetylhydrolase (Homo sapiens), Q13093; recombinant pPAFAH, FP-rhodamine probe fluorescence polarization; inhibition, % at 3.39 µM; hit rate 1.5% among 330,000; AID 463082, 2010;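 active means inhibition above the mean inhibition across the screen plus 3 SD, cut at about 25% in these data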;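 further: inhibitors block binding of the rhodamine activity-based probe so polarization drops; 0% = enzyme with DMSO and 100% = wells lacking pPAFAH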
# Target sequence (Q13093 whole entry, looked up): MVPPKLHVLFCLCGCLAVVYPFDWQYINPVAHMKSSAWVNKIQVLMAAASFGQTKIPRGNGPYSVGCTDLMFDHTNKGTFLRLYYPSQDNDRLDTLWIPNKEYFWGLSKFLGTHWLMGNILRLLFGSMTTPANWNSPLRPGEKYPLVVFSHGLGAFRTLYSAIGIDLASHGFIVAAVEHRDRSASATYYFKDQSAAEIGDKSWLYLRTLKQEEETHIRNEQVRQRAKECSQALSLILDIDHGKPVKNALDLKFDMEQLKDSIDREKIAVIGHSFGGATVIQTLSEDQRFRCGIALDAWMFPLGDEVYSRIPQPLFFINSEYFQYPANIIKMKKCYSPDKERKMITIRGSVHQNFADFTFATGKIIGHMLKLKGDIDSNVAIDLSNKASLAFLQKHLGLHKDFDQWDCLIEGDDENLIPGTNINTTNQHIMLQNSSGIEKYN
# pPAFAH confirm – pPAFAH (PLA2G7) enzyme inhibitors, confirmation, biochemical, fluorescence polarization, human; inhibition, % at 3.39 µM; shares compounds with pPAFAH FP inh; recombinant pPAFAH, FP-Rh probe fluorescence polarization; hit rate 72% among 2,300;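 active means mean inhibition of the triplicate above the hit cutoff set for the earlier primary screen, cut at about 25% in these data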;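 further: 0% = enzyme with DMSO and 100% = wells lacking pPAFAH enzyme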
# The depositor's hits bear a star; / = not tested or not shown.
SMILES,PAFAH1B2 FP inh,PAFAH2 inh,PAFAH1B3 inh,Apaf1 inhib,pPAFAH FP inh,pPAFAH confirm
CCOC(=O)C1=C(C)N(C[C@@H]2CC[C@@H](Cc3ccc(-c4ccccc4)cc3)O2)C(=O)NC1c1ccc(SCc2ccco2)c([N+](=O)[O-])c1 (stereo partly drawn),1,5,0,23,56*,25*
O=c1c(-c2c(O)cc(O)c3c(=O)cc(-c4ccc(O)cc4)oc23)c(-c2ccc(O)cc2)oc2cc(O)cc(O)c12,17,21,44*,-19,66*,68*
Cc1cc(/C=C(\C#N)C(=O)NCC2CCCO2)c(C)n1-c1ccc(Cl)cc1 (stereo not drawn),2,4,-8,6,67*,69*
CC(C)(C)C(=O)Nc1cc(NC(=O)C(C)(C)C)cc(C(=O)Nc2c[nH]c(=O)[nH]c2=O)c1,/,/,/,-18,-2,/
Cc1ccc(NS(=O)(=O)c2ccc3[nH]c(=O)oc3c2)cc1Cl,10,4,7,-10,48*,58*
O=C(c1ccco1)N1N=C(c2ccco2)CC1c1ccc(Cl)cc1Cl (stereo not drawn),3,9,-1,8,1,/
CCOC(=O)C1CN(S(=O)(=O)c2ccc(Cl)cc2)c2cc(S(=O)(=O)CC)ccc2O1 (stereo not drawn),/,/,/,21,4,/
O=[N+]([O-])c1cc([N+](=O)[O-])c(Oc2cccnc2Br)cc1NN1CCCCC1,7,9,6,3,2,/
CCCn1cnc2cc(NCc3ccc(Br)cc3)ccc21,37*,1,6,15,10,/
Cc1ccc2nc(SCC(=O)NCc3ccc(F)cc3)nc(=O)n2c1,-1,-12,3,-1,-3,/
Cc1ccc(OCCC(=O)OCC(=O)NC(=O)NC2CCCCC2)cc1,6,6,4,16,11,/
COC(=O)c1cc(NC(=S)NC(=O)c2ccccc2)ccc1N1CCOCC1,-3,6,-5,-8,2,/
COCCN(C(=O)c1cc(S(=O)(=O)N2CCCCC2)ccc1Cl)c1c(N)n(CC(C)C)c(=O)[nH]c1=O,2,-5,3,-2,/,/
O=C(O)c1cc(O)c2c(c1)[C@H]([C@H]1c3cc(C(=O)O)cc(O)c3C(=O)c3c(O[C@@H]4O[C@H](CO)[C@@H](O)[C@H](O)[C@H]4O)cccc31)c1cccc(OC3O[C@H](CO)[C@@H](O)[C@H](O)[C@H]3O)c1C2=O (stereo partly drawn),77*,90*,80*,89*,94*,99*
Cc1cc(OCC(=O)NCCc2c[nH]c3ccccc23)c2c(C)cc(=O)oc2c1,3,-1,4,2,8,/
NS(=O)(=O)c1ccc(CNC(=O)Cc2cccs2)cc1,-2,10,6,2,35*,7
O=C1/C(=C/c2ccco2)SC(=S)N1C1CCS(=O)(=O)C1 (stereo not drawn),-4,4,9,20,57*,0
CCN(CCNC(=O)C1CCN(S(=O)(=O)CC)CC1)c1ccccc1,1,5,-3,-17,2,/
CC(NC(=O)C1CCC(CNS(=O)(=O)c2ccccc2)CC1)c1ccc2c(c1)OCCO2 (stereo not drawn),/,/,/,-1,3,/
O=C(O)c1c(Cl)cccc1Cl,4,-1,0,3,2,/
COc1ccc(S(=O)(=O)N(C)C[C@H]2Oc3ccc(NC(=O)Nc4ccc5c(c4)OCO5)cc3C(=O)N([C@H](C)CO)C[C@@H]2C)cc1,16,-17,8,10,16,/
O=C(O)c1cc(-c2ccc(/C=C3\NC(=O)N(c4ccc(Cl)cc4)C3=O)o2)ccc1Cl,7,22,11,2,37*,23
COc1ccc(S(=O)(=O)N2CCCC(C(=O)NC3CC3)C2)cc1Cl (stereo not drawn),-1,4,4,0,3,/
O=C(COc1ccccc1Cl)Nc1ccc(N2CCCC2)cc1,-2,3,3,29,58*,/
CCn1c2ccccc2c2cc(NC(=O)c3ccc(Br)o3)ccc21,0,7,3,19,42*,17
COc1ccc(COC(=O)c2cc([N+](=O)[O-])ccc2N2CCOCC2)cc1F,-1,-2,2,24,43*,8

# High-throughput results: PubChem, several laboratories
